Experimental data pooled from the literature.
Protocols differ between the studies behind these lines.
Target: Mitogen-activated protein kinase kinase kinase 10 (MAP3K10, Homo sapiens, UniProt Q02779)

read-out | method | tested at | remaining binding [%] | Compound
binding | competition with immobilised ligand | 1 µM | 3.5 | O=C(c1ccc(Nc2ncc(Cl)c(-c3cc4ccccc4s3)n2)cc1)N1CCC(N2CCCC2)CC1
binding | competition with immobilised ligand | 0.1 µM | 82 | C[C@@H](c1ccc(-n2cnc3c(N)ncnc32)cc1)N1CCc2nn(C)c(Cc3ccccc3)c2C1=O
binding |  | 1 µM | 100 | C[C@H]1CCN(c2nccc(-c3cnn4ncccc34)n2)C1
binding | competition with immobilised ligand | 1 µM | 100 | O=c1nc(-c2ccccn2)sc2ccccc12
binding |  | 1 µM | 100 | Cc1cnn2ncc(-c3ccnc(N(C)C)n3)c2c1
binding | competition with immobilised ligand | 1 µM | 93 | c1ccc(N2CCN(Cc3nc4ccccc4[nH]3)CC2)nc1
binding | competition with immobilised ligand | 1 µM | 79 | COc1cnc(Nc2cccc(S(N)(=O)=O)c2)nc1N1CCN(c2ccccc2)C(=O)C1
binding |  | 1 µM | 0 | CN(CCCC(F)(F)F)c1nccc(-c2cnn3ncccc23)n1
binding | competition with immobilised ligand | 1 µM | 3 | O=C(NCCCN1CCOCC1)c1ccc(Nc2ncc(Cl)c(-c3ccc(Cl)s3)n2)cc1
cell-free assay | competition with immobilised ligand | 1 µM | 75 | CN(C(=O)c1ccccc1)c1cc(N(C)c2ccc3c(c2)CCc2ccc(C(=O)NCCN4CCOCC4)cc2C3=O)ccc1F
binding |  | 1 µM | 100 | N[C@@H]1CCN(c2nccc(-c3cnn4ncccc34)n2)C1
cell-free assay | competition with immobilised ligand | 1 µM | 96 | COc1cc(-c2cn(C3CCc4ccccc4N(CC(F)(F)F)C3=O)nn2)ccc1-n1ccc(C)n1 (stereo not drawn)
binding | competition with immobilised ligand | 1 µM | 21 | O=C(c1ccc(Nc2nccc(-c3cc4ccccc4s3)n2)cc1)N1CCC(N2CCCC2)CC1
cell-free assay | competition with immobilised ligand | 5 µM | 58 | FC(F)(F)Oc1cccc(-c2cnc3ccc(-c4ccncc4)nn23)c1
cell-free assay | competition with immobilised ligand | 1 µM | 95 | CC(=O)N1CCC(c2ccc(C(=O)NC(=N)N)cc2C(F)(F)F)CC1
binding | competition with immobilised ligand | 1 µM | 99 | C=CC(=O)N1CCC(C(=O)NCC(=O)N2CCN(c3nc(-c4cnc(N)nc4C(F)F)nc(N4CCOCC4)n3)CC2)CC1
binding |  | 1 µM | 78 | COc1ccnn2ncc(-c3ccnc(N(C)C)n3)c12
binding | competition with immobilised ligand | 1 µM | 100 | O=C(NCC1CCOCC1)c1n[nH]cc1NC(=O)c1c(F)cccc1F
cell-free assay | competition with immobilised ligand | 1 µM | 100 | CN1CCN(c2cnc3c(C4CCN(C(=O)c5ccc(OC(F)(F)F)cc5N)CC4)ncnc3c2)CC1
binding |  | 1 µM | 72 | CN(C)c1nccc(-c2cnc3ncccn23)n1
binding | competition with immobilised ligand | 1 µM | 89 | COc1cnc(Nc2cccc(S(N)(=O)=O)c2)nc1N1CCN(c2ccccc2)CC1
